Published values from different studies.
Protocols differ between the studies behind these lines.
Target: cAMP-dependent protein kinase catalytic subunit PRKX (PRKX, Homo sapiens, UniProt P51817)
One construct used (P51817 1-358): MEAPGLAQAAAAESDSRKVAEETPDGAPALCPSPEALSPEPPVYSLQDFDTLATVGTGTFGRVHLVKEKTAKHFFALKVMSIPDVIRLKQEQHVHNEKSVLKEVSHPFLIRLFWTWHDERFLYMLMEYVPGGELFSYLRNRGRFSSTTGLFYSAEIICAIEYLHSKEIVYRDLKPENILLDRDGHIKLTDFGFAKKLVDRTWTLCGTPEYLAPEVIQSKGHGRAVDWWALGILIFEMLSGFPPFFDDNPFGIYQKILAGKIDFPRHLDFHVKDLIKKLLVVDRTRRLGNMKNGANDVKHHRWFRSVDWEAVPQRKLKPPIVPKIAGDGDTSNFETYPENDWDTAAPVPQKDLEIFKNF

Cn1cncc1[C@@](O)(COc1ccc(C#N)cc1-c1ccc(OC(F)(F)F)cc1)c1ccc(C#N)cc1  remaining binding (cell-free assay; competition with immobilised ligand; 1 µM): 94%
COc1cc(Nc2ncc(F)c(Nc3ccc4c(n3)NC(=O)C(C)(C)O4)n2)cc(OC)c1OC  inhibition (binding; 10 µM): 0%
Cc1nn(C)cc1-c1nc2c(N3CCN(Cc4ccc(Cl)cc4)CC3)c(Cl)cnc2[nH]1  remaining binding (binding; competition with immobilised ligand; 1 µM): 18%
Cn1cc(-c2cc(F)cc(N3CCn4c(cc5c4CCCC5)C3=O)c2CO)cc(Nc2ccc(N3CCN(C4COC4)CC3)cn2)c1=O  inhibition (enzyme activity; inhibitor; 0.1 µM): 17%
Nc1ncc(-c2nc(N3CCOCC3)nc(N3CCOCC3)n2)c(C(F)F)n1  remaining binding (binding; competition with immobilised ligand; 10 µM): 90%
CC(C)(C)c1cc(C=C(C#N)C#N)cc(Br)c1O  remaining activity (enzyme activity; inhibitor; 0.5 µM): 102%
Cn1cc(-c2cccc(N3CCc4c(sc5c4CC(C)(C)C5)C3=O)c2CO)cc(Nc2ccncn2)c1=O  inhibition (enzyme activity; inhibitor; 1 µM): 1%
COc1ncccc1-c1cnn2ccc(N3CCN(C(=O)OC(C)C)CC3)nc12  remaining binding (binding; competition with immobilised ligand; 1 µM): 100%
O=c1[nH]c2ccccc2n1C1CCN(Cc2ccc(-c3[nH]c4cc5ncnc5cc4nc3-c3ccccc3)cc2)CC1  remaining signal (cell-free assay; 0.5 µM): 101%
